# According to ChEMBL document CHEMBL2169743, “Identification of novel 2-((1-(benzyl(2-hydroxy-2-phenylethyl)amino)-1-oxo-3-phenylpropan-2-yl)carbamoyl)benzoic acid analogues as BMP-2 stimulators” (J Med Chem, 2012):
# Active and inactive are the calls of the source. The rule behind the calls is not given here.
# Tests used:
# Calvarial osteoblast [1] = test: Induction of Runx-2 mRNA expression in Sprague-Dawley rat calvarial osteoblasts at 10 nM after 72 hrs by qPCR analysis in presence of noggin; type: functional, cell-based
# Outline: (§1)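 Rat calvarial osteoblasts treated for 72 h with 10 nM compound, 100 ng/mL BMP-2 and 50 ng/mL noggin, alone or combined. Runx-2 and osteocalcin mRNA measured by qPCR. Data are mean ± SEM from three independent experiments.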
# Calvarial osteoblast [2] = test: Induction of BMP-2 mRNA expression in Sprague-Dawley rat calvarial osteoblasts at 10 nM by qPCR analysis; type: functional, cell-based; conditions: TDE = time-dependent effect
# Outline: (§2)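 Primary calvarial osteoblasts from pooled 1–2-day-old Sprague–Dawley rat pups (both sexes), released by sequential Dispase/collagenase P digestion at 37 °C. Cells kept in osteoblast differentiation medium with 10 nM compound or vehicle and sampled at several time points (24 h up to 72 h) for qPCR. Results given as fold change, mean ± SEM, triplicate.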
# Rattus norvegicus [3] = test: Osteogenic activity in Sprague-Dawley rat femur drill-hole fracture model assessed as increase in trabecular thickness at 1 to 5 mg/kg/day after 2 weeks by micro-CT method relative to vehicle-treated control; type: functional, organism-based
# Outline: (§3)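 Same rat femoral drill-hole model: 10 rats/group, 1.0 or 5.0 mg·kg⁻¹·day⁻¹ or gum acacia vehicle for 2 weeks starting the day after injury. Femurs taken at autopsy; μCT of the drill-hole gives BV/TV, Tb.N, Tb.Th, Tb.Sp, Conn.Dens and SMI. Mean ± SEM.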
# Rattus norvegicus [4] = test: Toxicity in Sprague-Dawley rat assessed as effect on aorta BMP-4 mRNA expression at 1 to 5 mg/kg/day after 2 weeks by qPCR analysis relative to vehicle-treated control; type: organism-based; conditions: in vivo, 336 h
# Rattus norvegicus [5] = test: Osteogenic activity in Sprague-Dawley rat femur drill-hole fracture model assessed as increase in bone volume/trabecular volume at 1 to 5 mg/kg/day after 2 weeks by micro-CT method relative to vehicle-treated control; type: functional, organism-based; outline: as §3
# Calvarial osteoblast [6] = test: Induction of […] mRNA expression in Sprague-Dawley rat calvarial osteoblasts at 10 nM after 72 hrs by qPCR analysis in presence of noggin; type: functional, cell-based; outline: as §1
# Rattus norvegicus [7] = test: Toxicity in Sprague-Dawley rat assessed as effect on aorta BMP-2 mRNA expression at 1 to 5 mg/kg/day after 2 weeks by qPCR analysis relative to vehicle-treated control; type: organism-based; conditions: in vivo, 336 h
# Rattus norvegicus [8] = test: Osteogenic activity in Sprague-Dawley rat femur drill-hole fracture model assessed as bone formation at 5 mg/kg/day after 2 weeks by calcein labeling-based confocal microscopy relative to vehicle-treated control; type: functional
# Outline: (§4)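 Bilateral femoral diaphysis drill-hole (0.8 mm bit, 2 cm above knee) in rats, 10 per group. Daily dosing at 1.0 or 5.0 mg·kg⁻¹·day⁻¹, or gum acacia/water vehicle, from the day after injury for 2 weeks. Calcein 20 mg/kg i.p. given 2 days before autopsy. Acrylic-embedded 50 μm sections imaged by confocal microscopy; calcein intensity quantified. Mean ± SEM.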
# Calvarial osteoblast [9] = test: Osteogenic activity in Sprague-Dawley rat calvarial osteoblasts assessed as BMP-2 level at 1000 nM after 48 hrs by ELISA relative to control; type: functional
# Rattus norvegicus [10] = test: Toxicity in Sprague-Dawley rat assessed as effect on cuspid valve BMP-2 mRNA expression at 1 to 5 mg/kg/day after 2 weeks by qPCR analysis relative to vehicle-treated control; type: organism-based; conditions: in vivo, 336 h
# Rattus norvegicus [11] = species on record: Rattus norvegicus; test: Osteogenic activity in Sprague-Dawley rat femur drill-hole fracture model assessed as increase in osteoblast formation after 2 weeks by calcein labeling-based confocal microscopy relative to vehicle-treated control; type: functional, organism-based; outline: as §4
# MC3T3-E1 [12] = test: Inhibition of 20S proteasome in mouse MC3T3-E1 cells at 100 nM after 48 hrs by Bradford assay; type: cell-based
# Outline: (§5)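 MC3T3-E1 cells seeded at 2 × 10⁶/well and treated for 48 h. Lysed in HEPES pH 7.5/EDTA/NaCl/1% Triton X-100 on ice; protein measured by Bradford. 10 μg lysate incubated with fluorogenic 20S proteasome substrate for 1 h at 37 °C in the dark, fluorescence read at 380/460 nm. Lactacystin 25 μM as reference. Mean ± SEM, three independent experiments.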
# Rattus norvegicus [13] = test: Toxicity in Sprague-Dawley rat assessed as effect on aorta BMP-7 mRNA expression at 1 to 5 mg/kg/day after 2 weeks by qPCR analysis relative to vehicle-treated control; type: organism-based; conditions: in vivo, 336 h
# Calvarial osteoblast [14] = test: Osteogenic activity in Sprague-Dawley rat calvarial osteoblasts assessed as BMP-2 level at 100 nM after 48 hrs by ELISA relative to control; type: functional
# Calvarial osteoblast [15] = test: Induction of […] mRNA expression in Sprague-Dawley rat calvarial osteoblasts at 10 nM by qPCR analysis; type: functional, cell-based; conditions: TDE = time-dependent effect; outline: as §2
# Rattus norvegicus [16] = test: Osteogenic activity in Sprague-Dawley rat femur drill-hole fracture model assessed as bone formation at 1 mg/kg/day after 2 weeks by calcein labeling-based confocal microscopy relative to vehicle-treated control; type: functional; outline: as §4
# Rattus norvegicus [17] = species on record: Rattus norvegicus; test: Osteogenic activity in Sprague-Dawley rat femur drill-hole fracture model assessed as increase in callus regeneration after 2 weeks by calcein labeling-based confocal microscopy relative to vehicle-treated control; type: functional, organism-based; outline: as §4
# MC3T3-E1 [18] = test: Inhibition of 20S proteasome in mouse MC3T3-E1 cells after 48 hrs by Bradford assay; type: cell-based; outline: as §5
# Calvarial osteoblast [19] = test: Induction of mineralization in Sprague-Dawley rat calvarial osteoblasts assessed as increase of mineralized nodule formation at 10 nM after 21 days by Alizarin Red S staining relative to vehicle-treated control; type: functional, cell-based
# Outline: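 Rat calvarial osteoblasts grown to 80% confluence, then plated at 25 000 cells/well in differentiation medium (growth medium plus 50 μg/mL ascorbic acid and […]) with 10 nM compound or vehicle. Medium changed every other day for 21 days. Cells fixed in 4% paraformaldehyde and stained with 40 mM Alizarin Red S (pH 4.5). Dye extracted with 10% acetic acid at 85 °C, neutralized, OD 405 nm read.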
# Calvarial osteoblast [20] = test: Induction of Runx mRNA expression in Sprague-Dawley rat calvarial osteoblasts at 10 nM by qPCR analysis; type: functional, cell-based; conditions: TDE = time-dependent effect; outline: as §2
# Rattus norvegicus [21] = test: Osteogenic activity in Sprague-Dawley rat femur drill-hole fracture model assessed as decrease in structure model index at 1 to 5 mg/kg/day after 2 weeks by micro-CT method relative to vehicle-treated control; type: functional, organism-based; outline: as §3
# Rattus norvegicus [22] = test: Toxicity in Sprague-Dawley rat assessed as effect on cuspid valve BMP-7 mRNA expression at 1 to 5 mg/kg/day after 2 weeks by qPCR analysis relative to vehicle-treated control; type: organism-based; conditions: in vivo, 336 h
# Rattus norvegicus [23] = test: Toxicity in Sprague-Dawley rat assessed as effect on cuspid valve BMP-4 mRNA expression at 1 to 5 mg/kg/day after 2 weeks by qPCR analysis relative to vehicle-treated control; type: organism-based; conditions: in vivo, 336 h
# Calvarial osteoblast [24] = test: Osteogenic activity in Sprague-Dawley rat calvarial osteoblasts assessed as BMP-2 level at 0.1 nM after 48 hrs by ELISA relative to control; type: functional
# Rattus norvegicus [25] = test: Osteogenic activity in Sprague-Dawley rat femur drill-hole fracture model assessed as decrease in trabecular spacing at 1 to 5 mg/kg/day after 2 weeks by micro-CT method relative to vehicle-treated control; type: functional, organism-based; outline: as §3
# Calvarial osteoblast [26] = test: Induction of type 1 collagen mRNA expression in Sprague-Dawley rat calvarial osteoblasts at 10 nM by qPCR analysis; type: functional, cell-based; conditions: TDE = time-dependent effect; outline: as §2
# Calvarial osteoblast [27] = test: Osteogenic activity in Sprague-Dawley rat calvarial osteoblasts assessed as BMP-2 level at 1 nM after 48 hrs by ELISA relative to control; type: functional
# Rattus norvegicus [28] = test: Osteogenic activity in Sprague-Dawley rat femur drill-hole fracture model assessed as increase in connection density at 1 to 5 mg/kg/day after 2 weeks by micro-CT method relative to vehicle-treated control; type: functional, organism-based; outline: as §3
# Rattus norvegicus [29] = species on record: Rattus norvegicus; test: Osteogenic activity in Sprague-Dawley rat femur drill-hole fracture model assessed as increase in osteoblast recruitment after 2 weeks by calcein labeling-based confocal microscopy relative to vehicle-treated control; type: functional, organism-based; outline: as §4
# Calvarial osteoblast [30] = test: Osteogenic activity in Sprague-Dawley rat calvarial osteoblasts assessed as BMP-2 mRNA expression at 0.1 to 1000 nM after 48 hrs by qPCR analysis relative to control; type: functional, cell-based
# Calvarial osteoblast [31] = test: Osteogenic activity in Sprague-Dawley rat calvarial osteoblasts assessed as BMP-2 level at 10 nM after 48 hrs by ELISA relative to control; type: functional
# Rattus norvegicus [32] = test: Osteogenic activity in Sprague-Dawley rat femur drill-hole fracture model assessed as increase in trabecular number at 1 to 5 mg/kg/day after 2 weeks by micro-CT method relative to vehicle-treated control; type: functional, organism-based; outline: as §3
smiles,measurement,setting,value
O=C(O)c1ccccc1C(=O)NC(Cc1ccccc1)C(=O)N(Cc1ccccc1)CC(O)c1ccccc1 (stereo not drawn),Activity,Calvarial osteoblast [1],inactive
same,Activity,Calvarial osteoblast [2],tde
same,Activity,Rattus norvegicus [3],Active
same,Activity,Rattus norvegicus [4],Non-toxic
same,Activity,Rattus norvegicus [5],Active
same,Activity,Calvarial osteoblast [6],inactive
same,Activity,Rattus norvegicus [7],Non-toxic
same,fold change (FC),Rattus norvegicus [8],3.12
same,Activity,Calvarial osteoblast [9],133%
same,Activity,Rattus norvegicus [10],Non-toxic
same,Activity,Rattus norvegicus [11],Dose-dependent effect
same,inhibition,MC3T3-E1 [12],inactive
same,Activity,Rattus norvegicus [13],Non-toxic
same,Activity,Calvarial osteoblast [14],137.2%
same,Activity,Calvarial osteoblast [15],tde
same,fold change (FC),Rattus norvegicus [16],2.16
same,Activity,Rattus norvegicus [17],Dose-dependent effect
same,inhibition,MC3T3-E1 [18],Dose-dependent effect
same,Activity,Calvarial osteoblast [19],Active
same,Activity,Calvarial osteoblast [20],tde
same,Activity,Rattus norvegicus [21],Active
same,Activity,Rattus norvegicus [22],Non-toxic
same,Activity,Rattus norvegicus [23],Non-toxic
same,Activity,Calvarial osteoblast [24],140%
same,Activity,Rattus norvegicus [25],Active
same,Activity,Calvarial osteoblast [26],tde
same,Activity,Calvarial osteoblast [27],159.5%
same,Activity,Rattus norvegicus [28],Active
same,Activity,Rattus norvegicus [29],Dose-dependent effect
same,Activity,Calvarial osteoblast [30],Active
same,Activity,Calvarial osteoblast [31],155.6%
same,Activity,Rattus norvegicus [32],Active
CC(=O)OC(CNC(=O)C(Cc1ccccc1)NC(=O)c1ccccc1C(=O)O)c1ccccc1 (stereo not drawn),Activity,Calvarial osteoblast [9],103%
same,Activity,Calvarial osteoblast [14],96.03%
same,Activity,Calvarial osteoblast [24],106%
same,Activity,Calvarial osteoblast [27],98.67%
same,Activity,Calvarial osteoblast [31],98.33%
N#CC(CN(Cc1ccccc1)C(=O)C(Cc1ccccc1)NC(=O)c1ccccc1C(=O)O)c1ccccc1 (stereo not drawn),Activity,Calvarial osteoblast [9],92.6%
same,Activity,Calvarial osteoblast [14],96.69%
same,Activity,Calvarial osteoblast [24],83.6%
same,Activity,Calvarial osteoblast [27],97.35%
same,Activity,Calvarial osteoblast [31],89.28%
O=C(O)c1ccccc1C(=O)NC(Cc1ccccc1)C(=O)NCCc1ccccc1 (stereo not drawn),Activity,Calvarial osteoblast [9],132%
same,Activity,Calvarial osteoblast [14],166.11%
same,Activity,Calvarial osteoblast [24],111%
same,Activity,Calvarial osteoblast [27],122.8%
same,Activity,Calvarial osteoblast [30],Active
same,Activity,Calvarial osteoblast [31],114.24%
O=C(OC(CN(Cc1ccccc1)C(=O)C(Cc1ccccc1)NC(=O)c1ccccc1C(=O)O)c1ccccc1)c1ccccc1 (stereo not drawn),Activity,Calvarial osteoblast [9],112%
same,Activity,Calvarial osteoblast [14],103.15%
same,Activity,Calvarial osteoblast [24],98.4%
same,Activity,Calvarial osteoblast [27],107.69%
same,Activity,Calvarial osteoblast [31],103.15%
Cc1ccc(S(=O)(=O)OC(CNC(=O)C(Cc2ccccc2)NC(=O)c2ccccc2C(=O)O)c2ccccc2)cc1 (stereo not drawn),Activity,Calvarial osteoblast [9],104%
same,Activity,Calvarial osteoblast [14],114.88%
same,Activity,Calvarial osteoblast [24],119%
same,Activity,Calvarial osteoblast [27],131.75%
same,Activity,Calvarial osteoblast [31],111.78%
Cc1ccc(S(=O)(=O)OC(CN(Cc2ccccc2)C(=O)C(Cc2ccccc2)NC(=O)c2ccccc2C(=O)O)c2ccccc2)cc1 (stereo not drawn),Activity,Calvarial osteoblast [9],111%
same,Activity,Calvarial osteoblast [14],98.7%
same,Activity,Calvarial osteoblast [24],122%
same,Activity,Calvarial osteoblast [27],141.67%
same,Activity,Calvarial osteoblast [31],109.39%
O=C(O)c1ccccc1C(=O)NC(Cc1ccccc1)C(=O)N(Cc1ccccc1)CC(OCc1ccccc1)c1ccccc1 (stereo not drawn),Activity,Calvarial osteoblast [9],92.6%
same,Activity,Calvarial osteoblast [14],103.27%
same,Activity,Calvarial osteoblast [24],89.8%
same,Activity,Calvarial osteoblast [27],100.66%
same,Activity,Calvarial osteoblast [31],98.34%
O=C(O)c1ccccc1C(=O)NC(Cc1ccccc1)C(=O)NCC(OCc1ccccc1)c1ccccc1 (stereo not drawn),Activity,Calvarial osteoblast [9],93.6%
same,Activity,Calvarial osteoblast [14],117.2%
same,Activity,Calvarial osteoblast [24],87.8%
same,Activity,Calvarial osteoblast [27],107.27%
same,Activity,Calvarial osteoblast [31],101.32%
CC(=O)OC(CN(Cc1ccccc1)C(=O)C(Cc1ccccc1)NC(=O)c1ccccc1C(=O)O)c1ccccc1 (stereo not drawn),Activity,Calvarial osteoblast [9],100.6%
same,Activity,Calvarial osteoblast [14],98.76%
same,Activity,Calvarial osteoblast [24],88.7%
same,Activity,Calvarial osteoblast [27],89.49%
same,Activity,Calvarial osteoblast [31],83.45%
